Screens from PubChem BioAssay.
Rows were chosen to be rich in hits. Some 2.6% of all compounds tested hit in one or more screens of this group.
XiGFP reactiv: X-chromosome reactivation activator; activation, % at 7.58 µM; XiGFP mouse fibroblasts, % GFP-positive cells imaging, 3 d; cells co-treated with 5-aza-dC sensitizer; scaled so ellipticine positive control = 100%; hit rate 0.055% among 360,000;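 active = mean normalized replicate activation at least 10% and every replicate at or above 10%; inconclusive = only one of the two criteria met; inactive = mean below 10% and not all replicates reach 10%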
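System: 68-5-11 XiGFP fibroblast line | Buffer or medium: DMEM containing 5-aza-dC | Compound: Single point | Times: Compounds 3 days, fix/stain 15 min at room temperature | Benchmarks: Positive control ellipticine, 6 µM final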
Wnt bcat act: Wnt/beta-catenin pathway activation; Wnt/beta-catenin reporter cell assay, activator, plate reader; activation, % at 9.35 µM; hit rate 1.2% among 300,000; AID 743398; in the data active = activation above about 30%, passing the limit was not always enough; inconclusive = no clear call, values can overlap the other calls
Vif inh: inhibitors of HIV Vif. hit rate 0.35% among 340,000. HEK293T cells, Vif self-association by quenched fluorescence, imaging, 24 h. inhibition, % at 7.49 µM; in the data active = inhibition above about 50%, passing the limit was not always enough; inconclusive = no clear call, values can overlap the other calls; inactive = below about 31%
MITF TRPM1 HTS: MITF TRPM1 promoter activation in melanoma cells; hit rate 0.75% among 300,000; activation, % at 12.5 µM; SK-MEL-5 TRPM1-promoter luciferase, 24 h; % of positive control, neutral wells = 0; AID 588334;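 active = mean activation of at least 80% with every replicate also reaching 80%; inconclusive = mean reaches 80% but some replicate falls short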
esBAF inh: blocks esBAF chromatin remodeling in mouse ES cells; hit rate 2% among 350,000; Bmi1-luciferase knock-in reporter, 24 h; 100% = twice the neutral-well signal; reporter increase, % at 12.5 µM; AID 602393; in the data active = activation above about 40%; inconclusive = no clear call, values can overlap the other calls;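 note: a rise in the Bmi1 reporter signal indicates esBAF inhibition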
Numbers stand for hits; . = inactive; ? = inconclusive; / = no result shown.

SMILES	XiGFP reactiv	Wnt bcat act	Vif inh	MITF TRPM1 HTS	esBAF inh
C=CCN1C(=O)[C@@H]2Cc3c([nH]c4ccccc34)C(c3cc(OC)c(OC)c(OC)c3)N2C1=S (some centres not stated)	91	.	.	.	.
O=C(CSc1ccccn1)Nc1ccc2c(c1)CCC2	.	/	.	110	77
O=C(CCCCn1c(=O)[nH]c2ccsc2c1=O)NCCc1ccccc1	.	37.3	.	.	.
Cc1ccc(C(=O)CSc2ccccn2)cc1	/	/	.	.	49
Cc1ccc(C)c(NC(=O)c2ccccc2NC(=O)C2CCCO2)c1 (configuration not stated)	.	60.2	/	.	/
COc1ccccc1/C=N/Nc1nccnc1Cl	/	.	.	.	41.7
C[C@H]1CN([C@@H](C)CO)C(=O)c2cc(-c3ccccc3F)cnc2O[C@H]1CN(C)Cc1cccc(F)c1	.	/	/	/	.
Nc1nnc(SCc2ccc(F)cc2Cl)s1	/	.	.	.	.
O=c1[nH]c(SCc2cccc(Cl)c2)nc2ccccc12	.	.	.	.	/
C[C@@H]1CN([C@@H](C)CO)C(=O)c2cc(C#CC(C)(C)O)cnc2O[C@@H]1CN(C)Cc1cncnc1	.	/	/	/	.
CCC(=O)Nc1cccc(NC(=S)NC(=O)c2cccs2)c1	.	/	.	86	/
O=[N+]([O-])c1cccc(C2CC(c3ccccc3)=NN2c2ccccc2)c1 (configuration not stated)	.	.	.	/	.
O=C(Nc1ccccc1F)N1CC(=O)N2[C@@H](CO)[C@@H](c3ccc(C#Cc4ccccc4)cc3)[C@@H]2C1	.	/	/	/	/
C[C@H]1CN([C@@H](C)CO)C(=O)c2cccc(NC(=O)c3ccc(-c4nccs4)cc3)c2O[C@H]1CN(C)C(=O)Nc1ccc2c(c1)OCO2	.	/	/	/	.
O=C(C[C@@H]1CC[C@@H](NC(=O)CC2CC2)[C@H](CO)O1)NCc1ccccc1	.	/	/	/	/
Cc1ccnc(SCc2cc(=O)c(OC(=O)c3ccc(Br)o3)co2)n1	.	51	.	.	/
Cc1ccc2oc(-c3cccc(NC(=O)c4ccc(Br)o4)c3)nc2c1	/	/	.	.	65
Cc1cc(OCc2ccc(C(=O)NN=C3CCCC3)cc2)ccc1Cl	.	46.4	.	.	/
Cc1cc2nc(-c3cccc(NC(=O)c4ccc(Br)o4)c3)oc2cc1C	/	/	.	.	.
O=C(COC(=O)c1cc2ccccc2oc1=O)Nc1ccc(F)cc1F	.	47	.	.	46
CN1c2ccc(-c3cccc(C#N)c3)cc2[C@H]2[C@H](CCN2C(=O)C2CC2)[C@@H]1CO	.	/	/	/	/
COc1ccc(S(=O)(=O)Nc2ccc3c(c2)C(=O)N([C@H](C)CO)C[C@@H](C)[C@@H](CN(C)C(=O)CCC(F)(F)F)OCCCC[C@H](C)O3)cc1	.	/	/	/	.
O=C(NC1CCCCC1)c1cc2cc(Br)ccc2o1	.	.	.	/	56.2
COC1=CC(=O)c2c(ccc3ncnc(N)c23)C1=O	19	.	.	/	/
CC(=O)Nc1ccc(NC(=O)C(C)OC(=O)/C(C#N)=C/c2ccc(N(C)C)cc2)cc1 (configuration not stated)	.	.	123.6	81.2	66.0
SMILES	XiGFP reactiv	Wnt bcat act	Vif inh	MITF TRPM1 HTS	esBAF inh
C[C@@H](NC(=O)C[C@@H]1CC[C@@H](NC(=O)C2CCOCC2)[C@H](CO)O1)c1ccccc1	.	/	/	/	.
O=[N+]([O-])c1ccccc1N=NNc1ccccc1	.	.	.	.	113
O=C(C[C@@H]1CC[C@@H]2[C@H](COC[C@@H](O)CN2Cc2ccc(Cl)cc2)O1)NCCc1ccccc1	.	/	/	/	.
CCn1c(SCC(=O)Nc2ccccc2F)nnc1-c1cnccn1	.	.	.	.	.
COc1ccc(CN2CCC(C(=O)NC(C)c3cccc4ccccc34)CC2)cc1 (configuration not stated)	/	/	/	/	.
O=c1c2ccccc2nc(-c2ccc(Br)cc2)n1Cc1ccccc1	/	.	.	.	.
CCCN(C)C[C@H]1OCCCC[C@H](C)Oc2ccc(NC(=O)C3CCCCC3)cc2C(=O)N([C@H](C)CO)C[C@H]1C	.	/	/	/	.
CC(C)(C)NC(=O)NC(=O)COC(=O)c1c(F)cccc1Cl	.	.	.	.	50.2
CO[C@H]1CN(C)C(=O)c2cc(NC(=O)Nc3ccc4c(c3)OCO4)ccc2OC[C@H](C)NC[C@H]1C	.	/	/	/	44
